Test results: ChEMBL document CHEMBL2069299, “Biologically active ester derivatives as potent inhibitors of the soluble epoxide hydrolase” (Bioorg Med Chem Lett, 2012)
≈ marks a conversion by molar mass, not a printed value.

Assays:
[1] = biological target: T1, Bifunctional epoxide hydrolase 2 (Homo sapiens, UniProt P34913); experiment: Inhibition of human soluble epoxide hydrolase pre-incubated for 5 mins at 30 degC before CMNPC fluorescent substrate addition by fluorimetric assay
T1 sequence (P34913 whole entry): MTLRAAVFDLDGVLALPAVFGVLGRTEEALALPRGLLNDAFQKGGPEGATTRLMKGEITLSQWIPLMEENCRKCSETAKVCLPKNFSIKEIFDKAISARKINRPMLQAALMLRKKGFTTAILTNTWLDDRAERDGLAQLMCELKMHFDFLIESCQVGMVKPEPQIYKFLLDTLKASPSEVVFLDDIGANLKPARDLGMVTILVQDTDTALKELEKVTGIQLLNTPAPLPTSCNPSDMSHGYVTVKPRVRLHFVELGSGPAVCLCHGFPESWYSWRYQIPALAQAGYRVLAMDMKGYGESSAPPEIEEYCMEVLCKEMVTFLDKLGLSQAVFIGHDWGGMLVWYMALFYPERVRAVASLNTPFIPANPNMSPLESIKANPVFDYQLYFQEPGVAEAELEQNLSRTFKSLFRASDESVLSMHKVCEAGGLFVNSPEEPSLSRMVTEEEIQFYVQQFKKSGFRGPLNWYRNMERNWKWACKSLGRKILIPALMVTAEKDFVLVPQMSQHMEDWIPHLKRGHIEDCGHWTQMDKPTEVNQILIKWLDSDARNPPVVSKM
How it was run: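 Recombinant-free detail not given; human sEH at 0.96 nM preincubated with inhibitor 5 min at 30°C in 25 mM Bis-Tris/HCl, pH 7.0, then fluorescent substrate added at 5 μM. Fluorescence read-out; IC50 reported as mean of three separate measurements, assay standard error stated as 10–20%.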

[2] = Stability in human liver microsomes aunder NADPH generating system at 37 degC for 60 mins by LC-MS/MS method; format: ADME, Microsome; conditions: read-out: Stability
How it was run: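 Test compound incubated with 0.125 mg human liver microsomal protein plus NADPH-generating system, shaken 37°C for 60 min. Remaining parent quantified by LC-MS/MS and expressed as percent; acid metabolites also monitored. Mean of triplicate independent analyses.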

[3] = Solubility in water using 0.1 M pH 7.4 phosphate buffer by LC-MS/MS method; format: physicochemical
How it was run: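 Excess solid suspended in 0.1 M sodium phosphate buffer, pH 7.4; equilibrated by 1 h sonication then 24 h shaking; centrifuged. Supernatant analysed by LC-MS/MS, with amount calculated from a regression curve built for each compound from five standard solutions.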

Q: With `CCCCC(C#N)OC(=O)CCCNC(=O)NC12CC3CC(CC(C3)C1)C2` (stereo not given) as the compound, how does the IC50 [1] read?
A: 12 nM

Q: For `CCOCCOCCOC(=O)CCCNC(=O)NC12CC3CC(CC(C3)C1)C2`, which remaining at 1 h [2] is on record?
A: 10%

Q: What about the IC50 [1] of the same compound?
A: 67 nM

Q: And the solubility [3]?
A: 878 µg/mL (≈ 2210 µM)

Q: Which remaining at 1 h [2] does the source give for `O=C(O)CCCNC(=O)NC12CC3CC(CC(C3)C1)C2` here?
A: 97%

Q: What about the IC50 [1] of the same compound?
A: 684 nM

Q: With `CCCCC(CC)OC(=O)C1CCCC(NC(=O)NC23CC4CC(CC(C4)C2)C3)C1` (stereo not given) as the compound, how does the remaining at 1 h [2] read?
A: 10%

Q: What about the IC50 [1] of the same compound?
A: 3 nM

Q: And the solubility [3]?
A: 1 µg/mL (≈ 2.39 µM)

Q: With `O=C(NC1CCCC(C(=O)O)C1)NC12CC3CC(CC(C3)C1)C2` (stereo not given) as the compound, how does the remaining at 1 h [2] read?
A: 95%

Q: What about the IC50 [1] of the same compound?
A: 1160 nM

Q: With `CCCCC(CC)OC(=O)CCCNC(=O)NC12CC3CC(CC(C3)C1)C2` (stereo not given) as the compound, how does the remaining at 1 h [2] read?
A: 4%

Q: And the IC50 [1]?
A: 4 nM

Q: What about the solubility [3] of the same compound?
A: 3 µg/mL (≈ 7.92 µM)

Q: Which remaining at 1 h [2] does the source give for `CCOCCOCC(OC(=O)C1CCCC(NC(=O)NC23CC4CC(CC(C4)C2)C3)C1)c1ccccc1` (stereo not given) here?
A: 32%

Q: What about the IC50 [1] of the same compound?
A: 9 nM

Q: And the solubility [3]?
A: 41 µg/mL (≈ 80 µM)

Q: With `CCCCCOC(=O)CCCNC(=O)NC12CC3CC(CC(C3)C1)C2` as the compound, how does the remaining at 1 h [2] read?
A: < 1%

Q: And the IC50 [1]?
A: 10 nM

Q: And the solubility [3]?
A: 2 µg/mL (≈ 5.71 µM)

Q: For `CCOCCOCC(OC(=O)CCCNC(=O)NC12CC3CC(CC(C3)C1)C2)c1ccccc1` (stereo not given), which remaining at 1 h [2] is on record?
A: 14%

Q: And the IC50 [1]?
A: 4 nM

Q: What about the solubility [3] of the same compound?
A: 89 µg/mL (≈ 188 µM)

Q: For `CCCCC(C)OC(=O)CCCNC(=O)NC12CC3CC(CC(C3)C1)C2` (stereo not given), which IC50 [1] is on record?
A: 4 nM

Q: For `CCCCCOC(=O)C1CCCC(NC(=O)NC23CC4CC(CC(C4)C2)C3)C1` (stereo not given), which IC50 [1] is on record?
A: 2 nM
